From ChEMBL document CHEMBL2321672, “Discovery of biphenylacetamide-derived inhibitors of BACE1 using de novo structure-based molecular design” (J Med Chem, 2013) come the findings set out here.

Active and inactive are the calls of the source. No cut-off for these calls is given here.

In data set [1] the target is T1, Beta-secretase 1 (Homo sapiens, UniProt P56817). The data set is described as follows: Inhibition of recombinant BACE1 (unknown origin) using FAM-SEVNLDAEFK-TAMRA as substrate at 100 uM incubated for 30 mins prior to substrate addition by fluorimetric analysis relative to control.
T1 sequence (P56817 whole entry): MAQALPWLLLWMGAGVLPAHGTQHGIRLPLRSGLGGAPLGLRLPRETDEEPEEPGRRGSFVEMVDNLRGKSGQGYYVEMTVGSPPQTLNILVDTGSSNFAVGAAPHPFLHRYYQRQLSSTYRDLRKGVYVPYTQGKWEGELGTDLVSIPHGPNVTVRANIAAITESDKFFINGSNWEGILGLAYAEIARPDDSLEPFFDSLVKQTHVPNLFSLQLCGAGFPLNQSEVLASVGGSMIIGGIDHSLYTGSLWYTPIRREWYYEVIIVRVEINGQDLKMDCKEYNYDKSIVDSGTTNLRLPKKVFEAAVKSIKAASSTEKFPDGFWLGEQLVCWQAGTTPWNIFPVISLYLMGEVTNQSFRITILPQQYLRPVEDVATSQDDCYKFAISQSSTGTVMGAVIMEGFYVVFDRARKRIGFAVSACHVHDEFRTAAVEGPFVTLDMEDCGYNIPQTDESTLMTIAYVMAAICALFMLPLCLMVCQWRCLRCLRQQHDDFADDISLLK
Data set [2] can be described thus: Cytotoxicity against HEK293 cells assessed as cell viability at 100 uM after 24 hrs by MTT assay relative to control. Type of data set: cell-based. As to conditions: human, read-out: Activity. The method, boiled down:
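MTT viability read-out on mammalian cells after 24-hour exposure to 100 µM compound; viable cells expressed as percentage remaining relative to control; mean ± SEM, n ≥ 3.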
(In general: Tetrazolium dyes change colour on reduction, which living cells bring about.)

The species entered for data set [3] is Homo sapiens. Put plainly: Selectivity ratio of IC50 for recombinant BACE2 (unknown origin) to IC50 of recombinant BACE1 (unknown origin).
The target in data set [4] is T2, Beta-secretase 2 (Homo sapiens, UniProt Q9Y5Z0).
T2 sequence (Q9Y5Z0 whole entry): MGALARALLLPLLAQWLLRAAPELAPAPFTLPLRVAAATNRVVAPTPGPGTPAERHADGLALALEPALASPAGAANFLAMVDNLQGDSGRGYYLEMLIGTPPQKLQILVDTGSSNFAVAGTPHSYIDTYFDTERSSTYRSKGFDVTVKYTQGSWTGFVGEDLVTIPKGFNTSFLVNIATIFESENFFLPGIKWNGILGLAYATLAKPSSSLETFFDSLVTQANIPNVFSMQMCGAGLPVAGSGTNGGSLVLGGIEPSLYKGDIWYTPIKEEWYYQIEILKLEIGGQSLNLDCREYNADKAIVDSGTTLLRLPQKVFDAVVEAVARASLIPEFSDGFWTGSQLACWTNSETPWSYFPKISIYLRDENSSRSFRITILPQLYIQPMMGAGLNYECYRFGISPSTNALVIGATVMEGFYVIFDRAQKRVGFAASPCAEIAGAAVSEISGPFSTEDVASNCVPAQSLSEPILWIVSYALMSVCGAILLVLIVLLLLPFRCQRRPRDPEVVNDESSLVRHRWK
Put plainly: Inhibition of recombinant BACE2 (unknown origin) using FAM-SEVNLDAEFK-TAMRA as substrate incubated for 30 mins prior to substrate addition by fluorimetric analysis.

Data set [5] deals with T1, Beta-secretase 1. Put plainly: Inhibition of recombinant BACE1 (unknown origin) using FAM-SEVNLDAEFK-TAMRA as substrate incubated for 30 mins prior to substrate addition by fluorimetric analysis.
Data set [6] concerns HEK293. Put plainly: Effect on sAPPalpha level in HEK293 cells coexpressing N-terminal […] APP at 100 uM after 24 hrs by Western blotting analysis. Format: functional. The method, boiled down: (§1)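 HEK 293 cells over-expressing BACE1 were exposed to compound at 100 µM for 24 hours. Conditioned media were western blotted for sAPPα and sAPPβ, with sAPPβ detected by antibody 1A9. Levels were compared with control.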
A general note: In western blotting, separated proteins are transferred to a membrane and probed.

Data set [7] deals with T1, Beta-secretase 1. Put plainly: Inhibition of BACE1 (unknown origin) -mediated sAP-APP production expressed in HEK293 cells coexpressing N-terminal […] APP at 100 uM after 24 hrs by spectrophotometric analysis. Format: cell-based. The method, boiled down:
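HEK 293 cells stably expressing BACE1 plus wild-type human APP carrying an N-terminal alkaline phosphatase tag (AP-APP) were incubated with compound. Release of sAP-APP into conditioned media was quantified as alkaline phosphatase activity and expressed as percentage of the matched control.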

The target of data set [8] is T1, Beta-secretase 1. The data set is described as follows: Inhibition of BACE1 (unknown origin) expressed in HEK293 cells coexpressing N-terminal […] APP assessed as decrease in sAPPbeta level at 100 uM after 24 hrs by Western blotting analysis. Type of data set: cell-based. The method, boiled down: as §1

What is called inhibition is the change of the read-out against control, counted positive when it falls. As usually defined, the IC50 is the concentration needed to halve the response being measured. On to `NCc1ccc(CNC(=O)Cc2ccc(-c3ccccc3)cc2)cc1`, for which the inhibition in data set [1] is 35.6%. In addition, in data set [2], the viability at 24 h, 100 µM was determined as 42%. For the same compound, the Ratio IC50 in data set [3] stood at 2. For the same compound, the IC50 in data set [4] was > 1000 µM; in data set [5] (read-out: IC50), 323 µM.
Consider `O=C(Cc1ccc(-c2c(F)c(F)c(F)c(F)c2F)cc1)NCc1ccccc1`, for which the viability at 24 h, 100 µM in data set [2] amounted to 61%. Further, in data set [5], the half-maximal inhibitory concentration (IC50) entry is recorded as “Not Active”.
In the same order, the values of `O=C(Cc1ccc(-c2cccc(C(F)(F)F)c2)cc1)NCc1ccccc1` are 27% and “Not Active”.
For `O=C(Cc1ccc(-c2ccccc2)cc1)Nc1ccc(Br)cc1`, the inhibition entry in data set [1] is “inactive”.
In the case of `O=C(Cc1ccc(-c2ccccc2)cc1)NCc1ccc(CN2CCCC2)cc1`, in data set [1], the inhibition came to 24.4%. Besides, the viability at 24 h, 100 µM in data set [2] amounted to 24%. Also, the IC50 in data set [5] (read-out: IC50) is > 100 µM.
In the same order, the values of `CCN(CC)Cc1ccc(CNC(=O)Cc2ccc(-c3ccccc3)cc2)cc1` are 34.4%, 38% and > 100 µM.
Turning to `CC[N+](CC)(CC)Cc1ccc(CNC(=O)Cc2ccc(-c3ccccc3)cc2)cc1`, the inhibition in data set [1] stood at 44.1%. In addition, the viability at 24 h, 100 µM in data set [2] is 40%. Also, the IC50 in data set [5] (read-out: IC50) is > 100 µM.
`NCc1ccc(CNC(=O)Cc2ccc(-c3cc(C(F)(F)F)cc(C(F)(F)F)c3)cc2)cc1`: in data set [1], the inhibition is 80.6%. Further, in data set [2], the viability at 24 h, 100 µM was determined as 8%. Further, the IC50 in data set [4] stood at 33.2 µM; in data set [5] (read-out: IC50), 63.9 µM.
For `O=C(Cc1ccc(-c2ccccc2)cc1)NCc1ccccc1`, the inhibition in data set [1] came out at 15.2%. In data set [2], the viability at 24 h, 100 µM came to 93%. Further, the inhibition entry in data set [5] was “inactive”.
For the compound `NCc1ccc(CNC(=O)C(Cc2ccccc2)c2ccc(-c3ccccc3)cc2)cc1` (stereo unspecified), the inhibition in data set [1] worked out at 102%. Also, the viability at 24 h, 100 µM in data set [2] amounted to 15%. For the same compound, the IC50 in data set [4] is 21 µM; in data set [5] (read-out: IC50) it was 26.9 µM.
With `NCc1ccc(CNC(=O)Cc2ccc(-c3c(F)c(F)c(F)c(F)c3F)cc2)cc1`, in data set [6] (Homo sapiens), the result was inactive. The inhibition worked out at 51.8% in data set [1] and 39.4% in data set [7]. Besides, the viability at 24 h, 100 µM in data set [2] was 68%. Further, the Ratio IC50 in data set [3] stood at 2. Further, the IC50 in data set [4] came out at 246 µM; in data set [5] (read-out: IC50), 101 µM. Further, the inhibition entry in data set [8] was “Active”.
With `O=C(Cc1ccc(-c2ccccc2)cc1)NCCc1c[nH]c2ccccc12`, the inhibition entry in data set [1] is “inactive”.
As for `COc1ccc(CNC(=O)Cc2ccc(-c3ccccc3)cc2)cc1`, the inhibition result in data set [1] and in data set [5] was “inactive” each time. In data set [2], the viability at 24 h, 100 µM was found to be 82%.
`C[C@@H](C(=O)NCc1ccc(CN)cc1)c1ccc(-c2ccccc2)c(F)c1`: in data set [1], the inhibition turned out to be 55.5%. Also, in data set [2], the viability at 24 h, 100 µM was 18%. Moreover, in data set [3], the Ratio IC50 worked out at 2. The IC50 in data set [4] came to 194 µM; in data set [5] (read-out: IC50), 85.7 µM.
In data set [6], `O=C(Cc1ccc(-c2ccccc2)cc1)NCc1ccc(CN2Cc3ccccc3C2)cc1` yielded an Activity of 10%. Besides, the inhibition in data set [1] was found to be 70.1%; in data set [7] it was 21.7%; in data set [8] it was 33%. Further, the viability at 24 h, 100 µM in data set [2] was 80%. In data set [3], the Ratio IC50 was 2. Further, the IC50 is > 1000 µM in data set [4] and 63.3 µM in data set [5] (read-out: IC50).
Consider `O=C(Cc1ccc(-c2cc(C(F)(F)F)cc(C(F)(F)F)c2)cc1)NCc1ccccc1`, for which the viability at 24 h, 100 µM in data set [2] amounted to 76%. Also, the IC50 result in data set [5] was “Not Active”.
For `NCc1ccc(CNC(=O)Cc2ccc(-c3ccccc3)c(O)c2)cc1`, the inhibition in data set [1] was 28.1%. Also, the viability at 24 h, 100 µM in data set [2] is 50%. In addition, the IC50 in data set [5] (read-out: IC50) is > 100 µM.
As for `COc1ccc(NC(=O)Cc2ccc(-c3ccccc3)cc2)cc1`, in data set [1], the inhibition entry was “inactive”.
Turning to `NCc1ccc(CNC(=O)Cc2ccc(-c3ccccc3)cc2O)cc1`, in data set [1], the inhibition was 42.5%. The viability at 24 h, 100 µM in data set [2] came out at 18%. For the same compound, the IC50 in data set [5] (read-out: IC50) is > 100 µM.
On to `NCc1ccc(CNC(=O)Cc2ccc(-c3cccc(C(F)(F)F)c3)cc2)cc1`, for which the inhibition in data set [1] came out at 60.7%. The viability at 24 h, 100 µM in data set [2] came to 46%. The Ratio IC50 in data set [3] stood at 2. Further, the IC50 came out at 319 µM in data set [4] and 58.9 µM in data set [5] (read-out: IC50).
The corresponding values for `CC(C(=O)NCc1ccc(CN)cc1)c1ccc(-c2ccccc2)c(F)c1` (stereo unspecified) are 51.7%, 11%, 2, 207 µM and 77.1 µM.
With `CC(C)C(C(=O)NCc1ccc(CN)cc1)c1ccc(-c2ccccc2)cc1` (stereo unspecified), the inhibition in data set [1] was found to be 66.1%. For the same compound, the viability at 24 h, 100 µM in data set [2] amounted to 50%. Besides, the Ratio IC50 in data set [3] is 2. For the same compound, the figures for the IC50 in data set [4] and in data set [5] (read-out: IC50) were 100 µM and 33.5 µM, respectively.
On to `NCc1ccc(CNC(=O)Cc2ccc(-c3ccc(O)cc3)cc2)cc1`, for which, in data set [1], the inhibition turned out to be 41.3%. In addition, the IC50 in data set [5] (read-out: IC50) was > 100 µM.
